ChEMBL document CHEMBL1781968, “δ-Carbolines and their ring-opened analogs: synthesis and evaluation against fungal and bacterial opportunistic pathogens” (Eur J Med Chem, 2011)
≈ marks a conversion by molar mass, not a printed value.

Experiments:
[1] = system: Aspergillus fumigatus; assay: Antifungal activity against Aspergillus fumigatus ATCC 204305 by NCCLS method; format: functional, organism-based
How it was run: (§1)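 Modified NCCLS microdilution for fungi. Samples in DMSO serially diluted with 0.9% saline, in duplicate, final concentrations from 20 μg/mL down. Inocula matched to 0.5 McFarland (630 nm) and diluted in Sabouraud dextrose broth. Growth, solvent and medium controls included. OD 530 nm read before and after incubation. IC50 from percent growth curve. MIC is no detectable growth. MFC is lowest concentration killing the organism.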

[2] = system: Cryptococcus neoformans; assay: Antifungal activity against Cryptococcus neoformans ATCC 90113 by NCCLS method; format: functional, organism-based; how it was run: as §1
[3] = system: Mycobacterium intracellulare; assay: Antibacterial activity against Mycobacterium intracellular ATCC 23068 by alamar blue method; format: functional, organism-based
How it was run: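 Modified Alamar blue method (Franzblau). Samples in DMSO serially diluted in 0.9% saline, in duplicate, final concentrations starting at 20 μg/mL. Inoculum adjusted to 0.5 McFarland, then diluted in Middlebrook 7H9 with OADC enrichment plus 5% Alamar blue. Fluorescence read (ex 544/em 590 nm) before and after incubation. IC50 from percent growth versus concentration. MIC is no detectable growth.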

[4] = system: Staphylococcus aureus; assay: Antibacterial activity against Staphylococcus aureus ATCC 29213 by NCCLS method; format: functional, organism-based
How it was run: (§2)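 Broth microdilution (modified NCCLS). Samples in DMSO serially diluted in 0.9% saline, tested in duplicate, highest final concentration 20 μg/mL. Inoculum matched to 0.5 McFarland standard by absorbance at 630 nm, then diluted in cation-adjusted Mueller–Hinton broth. Growth, solvent and medium controls on each plate. Absorbance at 530 nm read before and after incubation. IC50 taken from percent growth versus concentration plot; MIC is lowest concentration with no detectable growth; MBC is lowest concentration killing the organism.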

[5] = system: Escherichia coli; assay: Antibacterial activity against Escherichia coli by NCCLS method; format: functional, organism-based
How it was run: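 Modified NCCLS broth microdilution. DMSO-dissolved samples serially diluted in 0.9% saline, tested in duplicate, final concentrations starting at 20 μg/mL. Inoculum set to 0.5 McFarland (absorbance 630 nm) and diluted in cation-adjusted Mueller–Hinton broth. Growth, solvent and medium controls on each plate. Read at 530 nm before and after incubation. IC50 from percent growth versus concentration. MIC is lowest concentration with no detectable growth.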

[6] = system: Staphylococcus aureus; assay: Antibacterial activity against methicillin-resistant Staphylococcus aureus ATCC 33591 by NCCLS method; format: functional, organism-based; how it was run: as §2
[7] = system: Candida albicans; assay: Antifungal activity against Candida albicans ATCC 90028 by NCCLS method; format: functional, organism-based; how it was run: as §1
[8] = Cytotoxicity against african green monkey Vero cell after 48 hrs by neutral red uptake assay; format: cell-based; settings: chlorocebus sabaeus, Vero cells; read-out: TC50
How it was run: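 VERO kidney fibroblasts seeded at 25,000 cells/well and incubated 24 h. Compounds added, highest concentration 10 μg/mL, then 48 h further incubation. Viable cells measured by neutral red assay. IC50 taken from growth-inhibition dose curves. Doxorubicin as positive control, DMSO as vehicle control.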

SMILES | MFC [1] | MIC [1] | IC50 [3] | MBC [3] | MIC [3] | IC50 [4] | MBC [4] | MIC [4] | IC50 [5] | MBC [5] | MIC [5] | IC50 [6] | MBC [6] | MIC [6] | CC50 at 48 h [8] | also measured
C[C@@H]1[C@H](O)[C@@H](C)/C=C/C=C/C=C/C=C/C=C/C=C/C=C/[C@H](O[C@@H]2O[C@H](C)[C@@H](O)[C@H](N)[C@@H]2O)C[C@@H]2O[C@](O)(C[C@@H](O)C[C@@H](O)[C@H](O)CC[C@@H](O)C[C@@H](O)CC(=O)O[C@H]1C)C[C@H](O)[C@H]2C(=O)O [AMPHOTERICIN B] | 5 µg/mL (≈ 5.41 µM) | 1.3 µg/mL (≈ 1.41 µM) |  |  |  |  |  |  |  |  |  |  |  |  |  | MFC [2]: 0.63 µg/mL (≈ 0.682 µM); MIC [2]: 0.63 µg/mL (≈ 0.682 µM)
C[n+]1cccc(N(CCCCCC2CCCCC2)c2ccccc2C(F)(F)F)c1.[I-] |  |  | 1.2 µg/mL | 2.5 µg/mL | 3.5 µg/mL | 0.3 µg/mL | 10 µg/mL | 0.3 µg/mL | 9.1 µg/mL | > 20 µg/mL | > 20 µg/mL | 0.6 µg/mL | 5 µg/mL | 1.3 µg/mL |  | 
C[n+]1c2ccccc2cc2[nH]c3ccccc3c21.[I-] [CRYPTOLEPTINE IODIDE] |  |  |  |  |  | 10 µg/mL |  |  |  |  |  | 20 µg/mL |  |  | 3.2 µg/mL | MIC [7]: > 250 µg/mL; MIC [2]: 12.5 µg/mL
COc1ccccc1N(CCCCCC1CCCCC1)c1ccc[n+](C)c1.[I-] |  |  | 1.9 µg/mL | 2.5 µg/mL | 2.5 µg/mL | 0.4 µg/mL | 20 µg/mL | 0.6 µg/mL | 14 µg/mL | > 20 µg/mL | > 20 µg/mL | 1.2 µg/mL | 20 µg/mL | 5 µg/mL |  | 
C[n+]1cccc(N(CCCCCC2CCCCC2)c2ccc(Cl)cc2)c1.[I-] | > 20 µg/mL | 1.6 µg/mL | 1 µg/mL |  | 1.6 µg/mL | 1.5 µg/mL |  | 3.1 µg/mL |  |  |  |  |  |  | > 10 µg/mL | MFC [7]: > 20 µg/mL
O=C(O)c1cn(C2CC2)c2cc(N3CCNCC3)c(F)cc2c1=O [CIPROFLOXACIN] |  |  |  | > 20 µg/mL | 0.5 µg/mL (≈ 1.51 µM) |  | 0.5 µg/mL (≈ 1.51 µM) | 0.3 µg/mL (≈ 0.905 µM) | 0.005 µg/mL (≈ 0.0151 µM) | 0.6 µg/mL (≈ 1.81 µM) | 0.3 µg/mL (≈ 0.905 µM) |  | 0.5 µg/mL (≈ 1.51 µM) | 0.3 µg/mL (≈ 0.905 µM) |  | 
C[n+]1cccc(N(CCCCCC2CCCCC2)c2cccc(C(F)(F)F)c2)c1.[I-] |  |  | 2 µg/mL | 2.5 µg/mL | 2.5 µg/mL |  |  |  | 4.5 µg/mL | > 20 µg/mL | > 20 µg/mL | 1.5 µg/mL | 5 µg/mL | 2.5 µg/mL |  | 
C[n+]1cccc(N(CCCCCC2CCCCC2)c2ccccc2)c1.[I-] | > 20 µg/mL | > 20 µg/mL | 2.1 µg/mL | 2.5 µg/mL | 2.5 µg/mL | 0.7 µg/mL | 10 µg/mL | 1.3 µg/mL | 7.6 µg/mL | > 20 µg/mL | > 20 µg/mL | 3.4 µg/mL | 20 µg/mL | 10 µg/mL | > 10 µg/mL | MFC [7]: > 20 µg/mL; IC50 [1]: 20 µg/mL
Cc1ccc(N(CCCCCC2CCCCC2)c2ccc[n+](C)c2)cc1.[I-] | 5 µg/mL | 5 µg/mL | 1.5 µg/mL | 2.5 µg/mL | 2.5 µg/mL |  |  |  | 4.5 µg/mL | > 20 µg/mL | 20 µg/mL | 1 µg/mL | 2.5 µg/mL | 2.5 µg/mL | > 10 µg/mL | 
C[n+]1cccc(N(CCCCCC2CCCCC2)c2ccc(C(F)(F)F)cc2)c1.[I-] | 5 µg/mL | 2.5 µg/mL | 1 µg/mL | 1.3 µg/mL | 1.3 µg/mL |  |  |  | 3.5 µg/mL | 20 µg/mL | 20 µg/mL | 0.9 µg/mL | 2.5 µg/mL | 2.5 µg/mL | > 10 µg/mL | 
Cc1cccc(N(CCCCCC2CCCCC2)c2ccc[n+](C)c2)c1.[I-] |  |  | 1.1 µg/mL | 5 µg/mL | 1.3 µg/mL | 0.7 µg/mL | 5 µg/mL | 1.3 µg/mL | 7.7 µg/mL | > 20 µg/mL | > 20 µg/mL | 1.2 µg/mL | 5 µg/mL | 2.5 µg/mL |  | 
Cc1ccccc1N(CCCCCC1CCCCC1)c1ccc[n+](C)c1.[I-] |  |  | 1.6 µg/mL | 2.5 µg/mL | 2.5 µg/mL | 0.3 µg/mL | 10 µg/mL | 0.6 µg/mL | 9.4 µg/mL | > 20 µg/mL | > 20 µg/mL | 1 µg/mL | 10 µg/mL | 2.5 µg/mL |  | 
C[n+]1cccc(N(CCCCCC2CCCCC2)c2ccccc2Cl)c1.[I-] | > 20 µg/mL | > 20 µg/mL | 2.1 µg/mL | 5 µg/mL | 2.5 µg/mL | 0.3 µg/mL | 10 µg/mL | 0.6 µg/mL | 7.6 µg/mL | > 20 µg/mL | > 20 µg/mL | 1.1 µg/mL | 10 µg/mL | 2.5 µg/mL |  | 
C[n+]1cccc(N(CCCCCC2CCCCC2)c2cccc(Cl)c2)c1.[I-] | 20 µg/mL | 20 µg/mL | 2.1 µg/mL | 5 µg/mL | 2.5 µg/mL | 0.34 µg/mL | 5 µg/mL | 0.63 µg/mL | 6.5 µg/mL | > 20 µg/mL | > 20 µg/mL | 1.3 µg/mL | 5 µg/mL | 2.5 µg/mL | > 10 µg/mL | IC50 [1]: 12 µg/mL; IC50 [2]: 0.72 µg/mL
CSc1ccc(N(CCCCCC2CCCCC2)c2ccc[n+](C)c2)cc1.[I-] | 10 µg/mL | 10 µg/mL | 1 µg/mL | 5 µg/mL | 1.3 µg/mL | 0.3 µg/mL | 5 µg/mL | 0.6 µg/mL | 5.2 µg/mL | 20 µg/mL | 20 µg/mL | 1 µg/mL | 2.5 µg/mL | 2.5 µg/mL | > 10 µg/mL | 
CCc1ccc(N(CCCCCC2CCCCC2)c2ccc[n+](C)c2)cc1.[I-] |  |  | 0.6 µg/mL | 5 µg/mL | 1.3 µg/mL | 0.2 µg/mL | 5 µg/mL | 3 µg/mL | 4 µg/mL | 20 µg/mL | 20 µg/mL | 0.7 µg/mL | 2.5 µg/mL | 1.3 µg/mL |  | 
